Data: article PMC7984404 (Journal of Clinical Pharmacology, 2020)

Key:
[1] = test system: pediatric patients with HAE; experiment: Time to onset of symptom relief; assay type: in vivo, human; conditions: for Median time to 50% probability of TOSR: pediatric HAE
Summary of the method: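 Pediatric HAE patients aged 2-17 received single SC 0.4 mg/kg (≤30 mg). The investigator scored symptoms before and after dosing. TOSR was the earliest time with ≥20% improvement in composite score and no component worsening. Model-predicted CTOSR, AUC0-TOSR, AUC0-6 and Cmax were related to TOSR by Kaplan-Meier curves stratified by exposure tertiles, and also by age group and sex.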

Exposure parameters = assay type: in vivo, human; conditions: for AUC0-6, mean (%CV) / AUC0-6, median [range] / Cmax, mean (%CV) / Cmax, median [range]: popPK model-derived
Summary of the method: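 Final popPK model simulated concentration-time profiles from each subject's actual dosing history: single SC doses of 30 or 45 mg in adult HAE patients, and 0.05, 0.2 and 0.4 mg/kg single ascending doses in healthy adults. AUC0-6 came from simulated rich profiles by the trapezoidal rule, alongside Cmax, tmax and distribution and terminal half-lives. Values were summarised descriptively.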

[2] = cited from earlier work
[3] = Population pharmacokinetic; assay type: in vivo, human
Summary of the method: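 Pooled data from healthy adults, adult HAE patients and pediatric HAE patients aged 2-17 (2172 plasma concentrations, LC-MS/MS) were fitted with a two-compartment model. It had first-order absorption, lag time, and allometric weight effects with estimated exponents. Between-subject variability was log-normal, with additive plus proportional residual error. Covariates were weight, age, sex, race and attack within 12 h. CIs came from about 1000 bootstrap replicates, with prediction-corrected VPC.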

[4] = adult patients with HAE, SC 30 mg, n = 4
[5] = adult patients with HAE, SC 45 mg, n = 4
[6] = healthy subjects, SC 0.4 mg/kg, n = 24
[7] = healthy subjects, SC 30 mg, n = 109
[8] = pediatric patients with HAE 2-5 years, SC 0.4 mg/kg, n = 2
[9] = pediatric patients with HAE, SC 0.4 mg/kg (≤30 mg)
[10] = final popPK model, typical value, reference 70 kg
[11] = typical 70-kg adult, final popPK model

AUC0-6, mean (%CV) (Exposure parameters; [4]): 2725 (25.3) ng·h/mL
AUC0-6, median [range] (Exposure parameters; [4]): 2975 [1734‐3216] ng·h/mL
Cmax, mean (%CV) (Exposure parameters; [4]): 1279 (16.7) ng/mL
Cmax, median [range] (Exposure parameters; [4]): 1254 [1056‐1551] ng/mL
AUC0-6, mean (%CV) (Exposure parameters; [5]): 5473 (18.6) ng·h/mL
AUC0-6, median [range] (Exposure parameters; [5]): 5565 [4155‐6608] ng·h/mL
Cmax, mean (%CV) (Exposure parameters; [5]): 2136 (16.3) ng/mL
Cmax, median [range] (Exposure parameters; [5]): 2222 [1680‐2421] ng/mL
AUC0-6, mean (%CV) (Exposure parameters; [6]): 2669 (20.9) ng·h/mL
AUC0-6, median [range] (Exposure parameters; [6]): 2704 [1720‐3829] ng·h/mL
Cmax, mean (%CV) (Exposure parameters; [6]): 1240 (25.1) ng/mL
Cmax, median [range] (Exposure parameters; [6]): 1258 [836‐2120] ng/mL
AUC0-6, mean (%CV) (Exposure parameters; [7]): 2038 (23.8) ng·h/mL
AUC0-6, median [range] (Exposure parameters; [7]): 1941 [1126‐3311] ng·h/mL
Cmax, mean (%CV) (Exposure parameters; [7]): 974 (30.1) ng/mL
Cmax, median [range] (Exposure parameters; [7]): 915 [524‐2115] ng/mL
AUC0-6, mean (%CV) (Exposure parameters; [8]): 900 (24.6) ng·h/mL
AUC0-6, median [range] (Exposure parameters; [8]): 900 [744‐1056] ng·h/mL
Cmax, mean (%CV) (Exposure parameters; [8]): 692 (18.1) ng/mL
Cmax, median [range] (Exposure parameters; [8]): 692 [604‐780] ng/mL
Mean AUC0-6 lower than in adult patients with HAE treated with 30 mg (Exposure parameters; [9]): about 50%
Mean Cmax lower than in adult patients with HAE treated with 30 mg (Exposure parameters; [9]): ~42%
Cl/F lower than in a 70-kg adult ([3]; 60-kg adolescent (aged 12-17 years), final popPK model): 7%
Time to complete absorption after dosing ([3]; SC dosing, expected from final popPK model): ≤ 1 h
Absorption half-life t1/2(a) ([3]; corresponding to ka = 3.27 h^–1, SC dosing, final popPK model): ~12.7 min
Allometric exponent of weight (weight/70) on Vc/F ([3]; final popPK model): 0.671
Allometric exponent of weight (weight/70) on Vp/F ([3]; final popPK model): 0.671
Multiplicative factor on Vc/F if female ([3]; final popPK model): 0.855
Multiplicative factor on Vc/F if nonwhite ([3]; final popPK model): 1.11
Typical Cl/F lower in females than in males ([3]; final popPK model): about 12%
Typical Cl/F lower in pediatric patients who experienced an acute attack ([3]; final popPK model): 9%
Typical Vc/F higher in nonwhite than in white subjects ([3]; final popPK model): 11%
ka (absorption rate constant) ([3]; final popPK model, SC dosing, n = 172 (adults and pediatric HAE), typical value): 3.27 h^–1
tlag (lag time) ([3]; final popPK model, SC dosing, n = 172, typical value): 0.0426 h
Vc/F (apparent central volume of distribution) ([3]; final popPK model, SC dosing, n = 172, typical value, reference 70 kg): 20.4 L
Cl/F (apparent total clearance) ([3]; final popPK model, SC dosing, n = 172, typical value, reference 70 kg, age 25): 15.4 L/h
Clp/F (apparent intercompartmental clearance) [3, 10]: 0.398 L/h
Vp/F (apparent peripheral volume of distribution) [3, 10]: 1.75 L
Clearance slower relative to a subject aged 25 years ([3]; subject aged 45 years, age effect of final popPK model): 20%
Cl/F lower than in a 70-kg adult ([3]; typical 40-kg child (aged 2-11 years), final popPK model): 25%
Distribution half-life t1/2(α) [3, 11]: 53.4 min
Terminal elimination half-life t1/2(β) [3, 11]: 192 min
SMILES: NC(N)=NCCC[C@@H](N)C(=O)N[C@@H](CCCN=C(N)N)C(=O)N1CCC[C@H]1C(=O)N1C[C@H](O)C[C@H]1C(=O)NCC(=O)N[C@@H](Cc1cccs1)C(=O)N[C@@H](CO)C(=O)N1Cc2ccccc2C[C@@H]1C(=O)N1[C@H](C(=O)N[C@@H](CCCN=C(N)N)C(=O)O)C[C@@H]2CCCC[C@@H]21 [icatibant]
Median time to 50% probability of TOSR ([1]; first tertile of CTOSR): 2.00 h
Time within which all patients displayed resolution of symptoms ([1]; pediatric patients with HAE, single SC 0.4 mg/kg (≤30 mg)): ≤ 4 h
Median time to 50% probability of TOSR ([1]; second tertile of CTOSR): 1.03 h
Time to achievement of maximum plasma concentrations ([2]; adults, single subcutaneous injection of 30 mg): ≤ 1 h
Parent drug excreted unchanged in human urine ([2]; human): < 10%
